Measurements published in article PMC9394215 (Journal for Immunotherapy of Cancer, 2022).

Assays:
human CD39 [1] = molecular target: T1, human CD39 (Homo sapiens, UniProt P49961); type: biochemical
T1 sequence (P49961 1-510): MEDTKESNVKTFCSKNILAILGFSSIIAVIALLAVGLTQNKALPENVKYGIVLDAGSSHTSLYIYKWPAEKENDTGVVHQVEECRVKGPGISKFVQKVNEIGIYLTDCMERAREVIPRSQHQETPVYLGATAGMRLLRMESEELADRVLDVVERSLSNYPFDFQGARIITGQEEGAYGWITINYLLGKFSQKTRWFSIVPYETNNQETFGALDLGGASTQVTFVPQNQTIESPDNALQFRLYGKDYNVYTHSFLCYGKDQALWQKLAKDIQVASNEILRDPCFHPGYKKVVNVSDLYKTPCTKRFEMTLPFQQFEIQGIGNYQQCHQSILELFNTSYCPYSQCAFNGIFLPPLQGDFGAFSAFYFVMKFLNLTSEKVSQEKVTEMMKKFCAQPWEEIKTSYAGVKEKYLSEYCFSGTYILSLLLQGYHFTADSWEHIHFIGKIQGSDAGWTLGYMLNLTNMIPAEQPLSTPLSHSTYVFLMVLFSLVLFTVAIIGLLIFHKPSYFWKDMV
Method in brief: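 CD39 came from human umbilical cord membranes (50.0 ng protein per well). Substrate was 50 µM ATP in 10 mM HEPES, 2 mM CaCl2, 1 mM MgCl2, pH 7.4, with ≤2% DMSO. Enzyme and test compound were preincubated 5 min at 37°C; reaction ran 15 min at 37°C. Malachite green/molybdate was added and A600 read after 20 min at 25°C, minus a heat-denatured enzyme blank. Screening was at 10 µM; curves spanned 0.1–300 µM; n=3.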

human CD39 [2] = molecular target: T1, human CD39; assay: Inhibition type experiments, malachite green assay on recombinant human CD39; type: biochemical
NTPDase3 = molecular target: T2, NTPDase3 (Homo sapiens, UniProt O75355); assay: Malachite green assay, NTPDase3 in COS-7 cell membranes; type: biochemical
T2 sequence (O75355 1-529): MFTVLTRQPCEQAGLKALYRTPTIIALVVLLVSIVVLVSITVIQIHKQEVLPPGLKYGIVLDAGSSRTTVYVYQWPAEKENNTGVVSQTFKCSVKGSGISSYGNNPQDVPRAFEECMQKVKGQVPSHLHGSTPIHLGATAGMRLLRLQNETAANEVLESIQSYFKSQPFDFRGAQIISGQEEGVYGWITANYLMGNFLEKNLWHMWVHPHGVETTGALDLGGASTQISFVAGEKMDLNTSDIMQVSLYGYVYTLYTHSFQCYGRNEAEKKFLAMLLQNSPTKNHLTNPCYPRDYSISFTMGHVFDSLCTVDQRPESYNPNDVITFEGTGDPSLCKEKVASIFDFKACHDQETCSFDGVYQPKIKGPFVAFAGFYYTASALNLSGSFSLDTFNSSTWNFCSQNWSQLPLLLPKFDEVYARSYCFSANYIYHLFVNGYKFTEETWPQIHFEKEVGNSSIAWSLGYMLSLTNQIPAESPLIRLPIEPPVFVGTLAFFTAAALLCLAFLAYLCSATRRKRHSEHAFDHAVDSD
Method in brief: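 Human NTPDase2, -3 or -8 was expressed in COS-7 membranes (ca. 100 ng protein, adjusted for 10–20% substrate conversion). Enzyme was preincubated 5 min at 37°C with test compound (50 µM single point, or 0.1–300 µM for curves). It was then incubated 15 min at 37°C with 100 µM ATP in HEPES/CaCl2/MgCl2, pH 7.4, ≤2% DMSO. Malachite green absorbance at 600 nm was corrected by a denatured-enzyme blank; n=3.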

[3] = stated without method or reference; cited from earlier work

- IC50 (human CD39 [1]): 11.3 ± 0.8 µM
- inhibition at 10 µM (human CD39 [1]; read-out: inhibition of human CD39): > 50%
- Ki (human CD39 [2]): 11 µM
- inhibition type (human CD39 [2]; Km unchanged, Vmax decreased, Hanes-Woolf plot): non-competitive, allosteric
- IC50 (NTPDase3): 22.7 ± 4 µM
SMILES: Cc1cc(Nc2ncc(Cl)c(Nc3ccccc3S(=O)(=O)C(C)C)n2)c(OC(C)C)cc1C1CCNCC1 [ceritinib, Ceritinib]
- pKb of the piperidine nitrogen [3]: ~10
